Measured values taken from ChEMBL document CHEMBL1156614, “Discovery of imidazole vinyl pyrimidines as a novel class of kinase inhibitors which inhibit Tie-2 and are orally bioavailable” (Bioorg Med Chem Lett, 2008).

What was measured:
Angiopoietin-1 receptor [1] = molecular target: T1, Angiopoietin-1 receptor (Homo sapiens, UniProt Q02763); test: Inhibition of recombinant Tie2 expressed in baculovirus-Sf21 system
Procedure, shortened: (§1)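 Kinase-domain fragments expressed in baculovirus/Sf21 cells. Crude lysates (ice-cold Triton lysis with protease inhibitors, cleared) were diluted 1:200 for Tie-2, 1:400 for KDR and 1:1000 for Flt-1. Reactions ran on synthetic peptide-coated plates in 100 mM Hepes pH 7.4 with 5 µM ATP, 10 mM MnCl2, 0.1 mM vanadate, 0.2 mM DTT and 2.5% final DMSO, at room temperature for 60 min (Tie-2) or 20 min (KDR, Flt-1).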

[2] = molecular target: Vascular endothelial growth factor receptor 1 (Homo sapiens, UniProt P17948); test: Inhibition of recombinant Flt1 expressed in baculovirus-Sf21 system; procedure, shortened: as §1
Vascular endothelial growth factor receptor 1, sequence (P17948 whole entry): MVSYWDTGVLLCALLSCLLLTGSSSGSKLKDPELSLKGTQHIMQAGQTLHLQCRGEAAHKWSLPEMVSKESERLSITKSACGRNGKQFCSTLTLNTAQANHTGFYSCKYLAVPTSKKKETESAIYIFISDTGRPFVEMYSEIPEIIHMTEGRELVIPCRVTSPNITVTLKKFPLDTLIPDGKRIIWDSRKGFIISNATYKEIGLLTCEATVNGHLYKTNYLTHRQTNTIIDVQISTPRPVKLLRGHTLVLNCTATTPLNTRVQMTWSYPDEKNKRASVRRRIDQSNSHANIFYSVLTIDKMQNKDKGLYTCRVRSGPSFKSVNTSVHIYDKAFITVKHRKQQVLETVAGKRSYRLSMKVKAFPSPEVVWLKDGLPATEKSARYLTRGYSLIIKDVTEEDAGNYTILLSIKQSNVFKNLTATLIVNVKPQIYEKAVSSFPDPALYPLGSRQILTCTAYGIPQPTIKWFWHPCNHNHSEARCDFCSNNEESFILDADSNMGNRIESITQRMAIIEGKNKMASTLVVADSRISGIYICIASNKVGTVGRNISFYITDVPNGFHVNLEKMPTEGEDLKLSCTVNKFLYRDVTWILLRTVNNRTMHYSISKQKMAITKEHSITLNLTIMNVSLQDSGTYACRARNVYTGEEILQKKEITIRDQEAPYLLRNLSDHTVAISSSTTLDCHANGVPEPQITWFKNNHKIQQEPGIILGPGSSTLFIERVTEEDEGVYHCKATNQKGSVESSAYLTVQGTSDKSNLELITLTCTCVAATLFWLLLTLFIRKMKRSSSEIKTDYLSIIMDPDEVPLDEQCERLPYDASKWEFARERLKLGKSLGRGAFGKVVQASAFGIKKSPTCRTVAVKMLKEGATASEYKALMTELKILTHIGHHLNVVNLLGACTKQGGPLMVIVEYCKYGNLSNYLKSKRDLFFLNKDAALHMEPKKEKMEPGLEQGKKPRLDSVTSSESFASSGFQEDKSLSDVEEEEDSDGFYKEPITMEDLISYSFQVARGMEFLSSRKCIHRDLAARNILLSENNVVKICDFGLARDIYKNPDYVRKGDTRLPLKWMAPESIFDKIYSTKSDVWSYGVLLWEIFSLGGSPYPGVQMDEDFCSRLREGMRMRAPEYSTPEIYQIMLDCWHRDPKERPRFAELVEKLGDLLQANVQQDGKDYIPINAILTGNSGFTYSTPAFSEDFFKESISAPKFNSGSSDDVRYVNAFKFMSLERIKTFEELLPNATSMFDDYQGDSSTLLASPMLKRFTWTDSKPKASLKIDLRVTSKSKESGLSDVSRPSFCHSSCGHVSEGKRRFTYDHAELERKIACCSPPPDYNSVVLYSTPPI

[3] = molecular target: Vascular endothelial growth factor receptor 2 (Homo sapiens, UniProt P35968); test: Inhibition of recombinant KDR expressed in baculovirus-Sf21 system; procedure, shortened: as §1
Vascular endothelial growth factor receptor 2, sequence (P35968 whole entry): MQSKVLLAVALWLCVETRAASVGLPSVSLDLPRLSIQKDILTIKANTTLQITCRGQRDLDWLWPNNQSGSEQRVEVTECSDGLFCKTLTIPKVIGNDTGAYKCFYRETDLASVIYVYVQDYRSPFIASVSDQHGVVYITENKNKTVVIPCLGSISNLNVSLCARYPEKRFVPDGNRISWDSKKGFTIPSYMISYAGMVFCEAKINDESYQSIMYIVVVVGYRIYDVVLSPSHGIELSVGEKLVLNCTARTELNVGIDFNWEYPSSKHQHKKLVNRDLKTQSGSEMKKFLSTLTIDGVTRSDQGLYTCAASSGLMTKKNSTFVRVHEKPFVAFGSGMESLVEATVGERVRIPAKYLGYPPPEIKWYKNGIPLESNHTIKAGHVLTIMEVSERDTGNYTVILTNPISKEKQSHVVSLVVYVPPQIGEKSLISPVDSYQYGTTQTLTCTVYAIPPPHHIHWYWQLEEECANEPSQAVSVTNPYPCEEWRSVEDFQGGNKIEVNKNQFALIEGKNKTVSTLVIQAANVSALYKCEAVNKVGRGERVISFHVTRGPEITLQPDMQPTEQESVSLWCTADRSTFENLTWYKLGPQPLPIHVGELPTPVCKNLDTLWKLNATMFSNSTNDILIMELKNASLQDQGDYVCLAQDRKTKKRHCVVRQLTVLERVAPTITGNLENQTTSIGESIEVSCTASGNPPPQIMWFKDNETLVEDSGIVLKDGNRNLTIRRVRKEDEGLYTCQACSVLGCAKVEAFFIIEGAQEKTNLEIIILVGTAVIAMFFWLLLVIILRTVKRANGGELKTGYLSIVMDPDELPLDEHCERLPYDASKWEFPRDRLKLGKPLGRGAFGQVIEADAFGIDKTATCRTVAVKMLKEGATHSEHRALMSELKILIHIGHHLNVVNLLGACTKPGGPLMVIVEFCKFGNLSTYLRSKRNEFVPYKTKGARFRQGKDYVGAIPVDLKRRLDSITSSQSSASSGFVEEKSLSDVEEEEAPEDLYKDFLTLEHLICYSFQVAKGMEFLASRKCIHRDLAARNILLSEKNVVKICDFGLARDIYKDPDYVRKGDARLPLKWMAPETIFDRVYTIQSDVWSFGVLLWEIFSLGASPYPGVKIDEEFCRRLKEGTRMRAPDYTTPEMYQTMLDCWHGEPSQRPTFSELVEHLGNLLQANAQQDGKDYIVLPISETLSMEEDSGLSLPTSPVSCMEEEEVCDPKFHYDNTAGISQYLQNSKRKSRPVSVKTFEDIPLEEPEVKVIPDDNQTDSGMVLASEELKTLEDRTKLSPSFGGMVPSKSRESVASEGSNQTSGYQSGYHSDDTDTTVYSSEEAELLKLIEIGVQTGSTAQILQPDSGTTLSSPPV

Angiopoietin-1 receptor [4] = molecular target: T1, Angiopoietin-1 receptor; test: Inhibition of human Tie2 autophosphorylation expressed in CHOK1 cells by ELISA; type: cell-based, CHO-K1
Procedure, shortened: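 CHO-K1 cells stably expressing human Tie-2 were seeded at 6×10^4 cells/well and grown 3 days in DMEM/G418/10% FCS. Compound was added in DMEM with 1% FCS for 45 min at 37 °C. Cells were lysed on ice, and lysate was captured on a human Tie-2 ELISA plate (2 h, room temperature). Phospho-Tie-2 was detected with a rabbit antibody, then anti-rabbit HRP and colour reagent; read at OD450.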

[5] = Inhibition of p38
HUVEC = test: Inhibition of growth factor-stimulated proliferation of HUVEC; type: functional, cell-based; settings: Homo sapiens
[6] = Fraction unbound ligand in mouse; type: ADME, organism-based; settings: in vivo
[7] = Fraction unbound ligand in rat; type: ADME
[8] = Cmax in mouse at 2 mg/kg by cassette dosing assay; type: ADME, organism-based; parameters: dose 2 mg/kg; settings: in vivo
Mus musculus = test: AUC in mouse at 2 mg/kg by cassette dosing assay; type: ADME, organism-based, Plasma; parameters: dose 2 mg/kg; settings: in vivo
[9] = Cmax in mouse at 1 mg/kg, po by cassette dosing assay; type: ADME, organism-based; parameters: dose 1 mg/kg, route oral; settings: in vivo

T1 sequence (Q02763 whole entry, the tested form may be a part): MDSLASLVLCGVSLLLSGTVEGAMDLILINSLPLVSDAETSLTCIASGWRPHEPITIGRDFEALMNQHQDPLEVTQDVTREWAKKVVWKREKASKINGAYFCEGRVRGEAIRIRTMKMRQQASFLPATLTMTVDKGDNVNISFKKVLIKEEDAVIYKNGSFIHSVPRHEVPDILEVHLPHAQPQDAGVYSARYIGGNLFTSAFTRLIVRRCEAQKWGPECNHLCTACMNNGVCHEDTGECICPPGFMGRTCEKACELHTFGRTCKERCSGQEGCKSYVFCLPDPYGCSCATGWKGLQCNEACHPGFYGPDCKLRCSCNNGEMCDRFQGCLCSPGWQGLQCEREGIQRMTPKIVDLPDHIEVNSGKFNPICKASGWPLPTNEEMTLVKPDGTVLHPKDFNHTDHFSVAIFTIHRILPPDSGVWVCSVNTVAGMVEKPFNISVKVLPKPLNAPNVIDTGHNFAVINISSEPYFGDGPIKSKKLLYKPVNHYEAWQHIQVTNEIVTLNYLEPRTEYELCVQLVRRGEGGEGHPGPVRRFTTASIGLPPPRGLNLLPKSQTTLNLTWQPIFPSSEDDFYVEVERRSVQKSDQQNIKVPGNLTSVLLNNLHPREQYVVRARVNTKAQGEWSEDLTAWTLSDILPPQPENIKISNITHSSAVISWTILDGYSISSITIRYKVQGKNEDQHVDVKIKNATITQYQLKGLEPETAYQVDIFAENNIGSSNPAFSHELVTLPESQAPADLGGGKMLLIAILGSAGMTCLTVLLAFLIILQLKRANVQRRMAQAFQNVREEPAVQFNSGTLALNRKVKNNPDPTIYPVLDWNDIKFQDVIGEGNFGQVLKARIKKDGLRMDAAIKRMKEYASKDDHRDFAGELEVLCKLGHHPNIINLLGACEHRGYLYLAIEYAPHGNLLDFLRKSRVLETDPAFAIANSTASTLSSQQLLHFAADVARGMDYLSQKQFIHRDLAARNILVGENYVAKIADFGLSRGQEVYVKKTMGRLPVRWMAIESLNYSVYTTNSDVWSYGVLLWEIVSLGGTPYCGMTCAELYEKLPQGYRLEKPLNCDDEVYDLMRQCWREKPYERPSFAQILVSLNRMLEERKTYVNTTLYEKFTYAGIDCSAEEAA

SMILES | IC50 (Angiopoietin-1 receptor [1]) [µM] | IC50 [2] [µM] | IC50 [3] [µM] | other results
Nc1nccc(/C=C/c2[nH]ncc2-c2ccccc2)n1 | 64 | > 100 | > 100 | –
Nc1nccc(/C=C/c2c(-c3ccccc3)ncn2Cc2ccccc2)n1 | 2.8 | 31 | 7 | –
Nc1cc(/C=C/c2c(-c3ccccc3)nc3sccn23)ncn1 | 5.2 | > 100 | 35 | –
Nc1nccc(/C=C/c2[nH]cnc2-c2ccccc2)n1 | 8.4 | 68 | 9.8 | IC50 (Angiopoietin-1 receptor [4]): 0.37 µM
CC(=O)Nc1nccc(/C=C/c2c(-c3ccccc3)nc3sccn23)n1 | 11 | 100 | 4.5 | –
Nc1nccc(/C=C/c2c(-c3ccc(F)cc3)nc3sccn23)n1 | 13 | – | – | –
Nc1nccc(/C=C/c2c(-c3ccccc3)nc3ccccn23)n1 | 5.6 | 79 | 13 | –
Cn1c(-c2ccccc2)c(/C=C/c2ccnc(N)n2)c2ccccc21 | 83 | – | – | –
Cc1nc2sccn2c1/C=C/c1ccnc(N)n1 | > 100 | > 100 | 70 | –
C(=C\c1c(-c2ccccc2)nc2sccn12)/c1ccnc(Nc2ccccc2)n1 | 68 | > 100 | > 100 | –
CC(C)(C)C(=O)Nc1nccc(/C=C/c2c(-c3ccccc3)nc3sccn23)n1 | 41 | 96 | 13 | –
Nc1nccc(/C=C/c2ccsc2-c2ccccc2)n1 | > 100 | > 100 | > 100 | –
CNc1nccc(/C=C/c2c(-c3ccccc3)nc3sccn23)n1 | 14 | 84 | 17 | –
Clc1nccc(/C=C/c2c(-c3ccccc3)nc3sccn23)n1 | 55 | 66 | > 100 | –
C(=C\c1c(-c2ccccc2)nc2sccn12)/c1ccncn1 | 27 | > 100 | 77 | –
Nc1nccc(/C=C/c2c(Cl)nc3sccn23)n1 | > 100 | > 100 | 31 | –
Nc1nccc(/C=C/c2c(-c3ccccc3)nc3n2CCS3)n1 | 2.9 | 23 | 3.2 | –
CC(Nc1nccc(/C=C/c2c(-c3ccccc3)nc3sccn23)n1)c1ccccc1 (centres undefined) | > 100 | > 100 | > 100 | –
Nc1nccc(/C=C/c2c(-c3ccccc3)nc3sccn23)n1 | 6 | 30 | 7 | Cmax [9]: 290 nM
Nc1nccc(/C=C/c2c(-c3ccccc3)ncn2CCN2CCCC2)n1 | 21 | > 100 | 32 | –
Nc1ccnc(/C=C/c2c(-c3ccccc3)nc3sccn23)n1 | > 100 | > 100 | > 100 | –
Nc1nccc(/C=C/c2sccc2-c2ccccc2)n1 | > 100 | > 100 | > 100 | –

Now from value to molecule, other results behind:

IC50 (Angiopoietin-1 receptor [1]) [µM] | IC50 [2] [µM] | IC50 [3] [µM] | SMILES | other results
> 100 | > 100 | 7.8 | Cn1cnc(/C=C/c2ccnc(N)n2)c1-c1ccccc1 | –
3.8 | 34 | 3.2 | Cn1cnc(-c2ccccc2)c1/C=C/c1ccnc(N)n1 | IC50 (Angiopoietin-1 receptor [4]): 0.34 µM; IC50 [5]: 12 µM; IC50 (HUVEC): > 10 µM; fraction unbound [6]: 0.125; fraction unbound [7]: 0.099; Cmax [8]: 460 nM; AUC (Mus musculus): 0.58 µM·h
> 100 | > 100 | > 100 | Cn1cnc(-c2ccccc2)c1NCCc1ccnc(N)n1 | –
6.4 | 36 | 2.9 | Cn1cnc(-c2ccccc2)c1C#Cc1ccnc(N)n1 | –
> 100 | > 100 | > 100 | Cn1cnc(-c2ccccc2)c1CNc1ccnc(N)n1 | –
> 100 | > 100 | > 100 | Cn1cnc(-c2ccccc2)c1C(=O)Nc1ccnc(N)n1 | –
> 100 | > 100 | > 100 | Cn1cnc(-c2ccccc2)c1NC(=O)c1ccnc(N)n1 | –
> 100 | > 100 | > 100 | Cn1cnc(-c2ccccc2)c1C1CC1c1ccnc(N)n1 (centres undefined) | –
68 | – | – | Nc1nccc(/C=C/c2c(-c3ccccc3)ncn2CC(=O)O)n1 | –
> 100 | > 100 | > 100 | Cn1cnc(-c2ccccc2)c1Nc1ccnc(N)n1 | –
